Test results taken from PubChem BioAssay AID602408 (Southern Research Specialized Biocontainment Screening …, 2012).
“And” between values parts separate entries of the source, which are not always exact repeats. Identical values can stand only once. The source made the active and inactive calls.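 Rule for the calls: active = inhibition of phage lysis above 30%; inactive = the rest.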

Test system: E. coli UTI89 K1 capsule, phage lysis, A600
Test: blocking phage-mediated lysis of K1 E. coli – UTI89 strain, A600 absorbance, round 2, bacterial capsule biogenesis project, confirmation (AID 602408)
Conditions: not given
How it was run: (§1)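 Test system: E. coli K1 UTI89 cells. Dosing: compound with 1% DMSO final in well. Incubation: 1.5 h shaking compound pre-incubation, 2 h phage exposure, 37 °C. Detection: OD600 absorbance. Evaluation: phage lysis by OD600, pre-phage OD600 for growth effects. Replicates: duplicates.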

IC50 | SMILES
8.06 µM | CCCOc1ccc(-c2cc(NC(=O)c3c(F)cc(F)cc3F)c(C(=O)O)s2)cc1
42.2 µM | O=C(Nc1cc(-c2ccccc2)sc1C(=O)O)c1ccc(Br)o1
2.01 µM | O=C(ONc1ccc(N=NC(=O)c2ccccc2O)cc1)c1ccccc1
9.72 µM | CC(C)(C)c1ccc(-c2cc(NC(=O)c3cccc(F)c3)c(C(=O)O)s2)cc1
< 0.78 µM | CCCCOc1ccc(-c2cc(NC(=O)c3c(F)cccc3F)c(C(=O)O)s2)cc1
94.9 µM | O=C(O)c1sc(-c2ccc(OCC(F)(F)F)cc2)cc1NC(=O)c1c(F)cc(F)cc1F
23.3 µM | CCCCOc1ccc(-c2cc(NC(=O)c3cc(Br)c(Br)o3)c(C(=O)O)s2)cc1
2.33 µM | COc1ccc2nc(NC(=O)c3ccc(Br)s3)sc2c1
0.84 µM | O=C(Nc1cc(-c2ccc(OCCC(F)(F)F)cc2)sc1C(=O)O)c1ccc(Br)o1
4.6 µM | O=C(Nc1cc(-c2ccc(OC(F)(F)F)cc2)sc1C(=O)O)c1ccc(Br)o1
11.3 µM | Cc1ccc(-c2cc(NC(=O)c3ccc(Br)o3)c(C(=O)O)s2)cc1
1.43 µM | CCCc1ccc(-c2cc(NC(=O)c3ccc(Br)o3)c(C(=O)O)s2)cc1
1.78 µM | O=C(Nc1cc(-c2ccc(OCCCC(F)(F)F)cc2)sc1C(=O)O)c1ccc(Br)o1
9.74 µM | O=C(Nc1cc(-c2ccc(C(F)(F)F)cc2)sc1C(=O)O)c1ccc(Br)o1
2.63 µM | CCCc1ccc(-c2cc(NC(=O)c3c(F)cccc3F)c(C(=O)O)s2)cc1
59.9 µM | CCOc1ccc(-c2cc(NC(=O)c3ccc(OC)c(OC)c3)c(C(=O)O)s2)cc1
2.8 µM and 3.73 µM | CCOc1ccc(-c2cc(NC(=O)c3c(F)cccc3F)c(C(=O)O)s2)cc1
18.6 µM | O=C(Nc1ccncc1F)c1ccc2ncsc2c1
52.6 µM | CCOc1ccc(-c2cc(NC(=O)c3c(F)cccc3C(F)(F)F)c(C(=O)O)s2)cc1
7.75 µM | COc1cc(NC(=O)c2ccc3ncsc3c2)ccn1

IC50 | SMILES
21.3 µM | Cc1ccc(-c2cc(NC(=O)c3c(F)cccc3F)c(C(=O)O)s2)cc1
2.86 µM | O=C(O)c1sc(-c2ccc(OCC(F)(F)F)cc2)cc1NC(=O)c1c(F)cccc1F
6.39 µM | CCCCOc1ccc(-c2cc(NC(=O)c3c(F)cc(F)cc3F)c(C(=O)O)s2)cc1
4.9 µM | O=C(Nc1cc(-c2ccc(OCC(F)(F)F)cc2)sc1C(=O)O)c1ccc(Br)o1
10.3 µM | O=C(O)c1sc(-c2ccc(OCCCC(F)(F)F)cc2)cc1NC(=O)c1c(F)cccc1F
1.05 µM | O=C(Nc1ccncc1)c1ccc2ncsc2c1
85.5 µM | O=C(Nc1cc(-c2ccccc2)sc1C(=O)O)c1cccc(Cl)c1
4.26 µM | O=C(Nc1ccnc(Br)c1)c1ccc2ncsc2c1
17.5 µM | [N-]=[N+]=NCCOc1ccc(-c2cc(NC(=O)c3c(F)cccc3F)c(C(=O)O)s2)cc1
18.4 µM | CC(C)c1ccc(-c2cc(NC(=O)c3cccc(F)c3)c(C(=O)O)s2)cc1
3.11 µM | O=C(O)c1sc(-c2ccc(OCCC(F)(F)F)cc2)cc1NC(=O)c1c(F)cc(F)cc1F
5.06 µM | CCOc1ccc2nc(NC(=O)c3ccc(Br)s3)sc2c1
37.9 µM | CC1=NN2C(=N)/C(=C\c3ccc(SCc4ccco4)o3)C(=O)N=C2S1
43.9 µM | CC1(C(=O)O)CCC(C(=O)Nc2ccc3ccccc3c2)C1(C)C (configuration not stated)
20.1 µM | CCOc1ccc(-c2cc(NC(=O)c3cccc(F)c3)c(C(=O)O)s2)cc1
4.62 µM | O=C(Nc1ccnc(F)c1)c1ccc2ncsc2c1
32.2 µM | O=C(Nc1cc(-c2ccc(OCCCC(F)(F)F)cc2)sc1C(=O)O)c1cc(Br)c(Br)o1
44.5 µM | Cc1ccc(-c2cc(NC(=O)c3cccc(F)c3)c(C(=O)O)s2)cc1
4.85 µM | CCOc1ccc(-c2cc(NC(=O)c3ccc(Br)o3)c(C(=O)O)s2)cc1
89.1 µM | O=C(Nc1cc(-c2ccccc2)sc1C(=O)O)c1ccc2c(c1)OCCO2

IC50 | SMILES
6.78 µM | CCCc1ccc(-c2cc(NC(=O)c3cc(Br)c(Br)o3)c(C(=O)O)s2)cc1
20 µM | CCOc1ccc(-c2cc(NC(=O)c3c(F)cc(F)cc3F)c(C(=O)O)s2)cc1
68.1 µM | O=C(Nc1cc(-c2ccccc2)sc1C(=O)O)c1cccs1
6.99 µM | CC(C)(C)c1ccc(-c2cc(NC(=O)c3c(F)cccc3F)c(C(=O)O)s2)cc1
9.77 µM | O=C(O)c1sc(-c2ccc(OC(F)(F)F)cc2)cc1NC(=O)c1c(F)cccc1F
20.9 µM | O=C(O)c1sc(-c2ccc(C(F)(F)F)cc2)cc1NC(=O)c1c(F)cccc1F
15.9 µM | CCCc1ccc(-c2cc(NC(=O)c3c(F)cc(F)cc3F)c(C(=O)O)s2)cc1
23.6 µM | CC(C)c1ccc(-c2cc(NC(=O)c3cc4ccccc4o3)c(C(=O)O)s2)cc1
5.53 µM | O=C(O)c1sc(-c2ccc(OCCCC(F)(F)F)cc2)cc1NC(=O)c1c(F)cc(F)cc1F
0.85 µM | CCCCOc1ccc(-c2cc(NC(=O)c3ccc(Br)o3)c(C(=O)O)s2)cc1
2.57 µM | O=C(Nc1ccnc(Cl)c1)c1ccc2ncsc2c1
0.84 µM | O=C(O)c1sc(-c2ccc(OCCC(F)(F)F)cc2)cc1NC(=O)c1c(F)cccc1F
64.9 µM | CCOc1ccc(-c2cc(NC(=O)c3cccc(Cl)c3)c(C(=O)O)s2)cc1
2.81 µM | CC(C)c1ccc(-c2cc(NC(=O)c3ccc(Br)o3)c(C(=O)O)s2)cc1
8.75 µM | COc1ccc(-c2cc(NC(=O)c3ccc(Br)o3)c(C(=O)O)s2)cc1
13.9 µM | CCOc1ccc(-c2cc(NC(=O)c3ccc(Br)s3)c(C(=O)O)s2)cc1
14.8 µM | O=C(NCc1cc([N+](=O)[O-])ccc1O)c1cccnc1Sc1ccccc1Cl
5.88 µM | CC(C)c1ccc(-c2cc(NC(=O)c3c(F)cccc3F)c(C(=O)O)s2)cc1

Test system: not listed separately
Test: as above
Conditions: E. coli UTI89 K1 capsule, phage lysis, A600; at 100 µM (top of the series)
How it was run: as §1

SMILES | inhibition of phage lysis
COc1ccc2nc(NC(=O)c3ccco3)sc2c1 | 0.81% (inactive)
O=C(Nc1ccncc1)c1ccc2ncsc2c1 | 17.9% (inactive)
O=C(NC1CCNCC1)c1ccc2ncsc2c1 | -6.19% (inactive)
O=C(Nc1cc(-c2ccc(OCCCC(F)(F)F)cc2)sc1C(=O)O)c1cc(Br)c(Br)o1 | 12.2% (inactive)
O=C(Nc1ncccc1O)c1ccc2ncsc2c1 | 0.85% (inactive)
COc1cc2sc(NC(=O)c3ccc(Br)s3)nc2cc1F | -6.05% (inactive)
O=C(NCCc1ccncc1)c1ccc2ncsc2c1 | 8.25% (inactive)
O=C(NCc1ccncc1)c1ccc2ncsc2c1 | -2.06% (inactive)
COc1ccc2nc(NC(=O)c3cccs3)sc2c1 | 24% (inactive)
